Measured values as given in ChEMBL document CHEMBL5712904 (Cancers (Basel), 2018).
The source made the active and inactive calls. No cut-off for these calls is given here.

Columns and labels:
SK-OV-3 [1] = assay: Upregulation of GLUT1 in human SK-OV-3 cells at 50 nM after 24 hrs by immunoblotting analysis; format: functional, cell-based
OVCAR-3 [2] = assay: Upregulation of GLUT1 in human OVCAR-3 cells at 50 […] after 24 hrs by immunoblotting analysis; format: functional, cell-based
SK-OV-3 [3] = assay: […] of glycolysis in human SK-OV-3 cells ssessed as decrease in conversion of D-[5-3H(N)]-glucose to 3H2O at 50 nM incubated for 24 hrs by liquid scintillation counting; format: functional, cell-based
Outline: (§1)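 Medium was acidified to 0.2 N HCl, and 3H2O was allowed to diffuse into water for 3 days before scintillation counting. Results are given as % glucose conversion/5 × 10^5 cells/6 h, triplicates.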

OVCAR-3 [4] = assay: […] of glycolysis in human OVCAR-3 cells ssessed as decrease in conversion of D-[5-3H(N)]-glucose to 3H2O at 50 nM incubated for 24 hrs by liquid scintillation counting; format: functional, cell-based; outline: as §1
SK-OV-3 [5] = assay: Upregulation of GLUT1 in human SKOV-3 cells at 2 mM after 24 hrs by immunoblotting analysis; format: functional, cell-based
OVCAR-3 [6] = assay: Upregulation of GLUT1 in human OVCAR-3 cells at 2 mM after 24 hrs by immunoblotting analysis; format: functional, cell-based
SK-OV-3 [7] = assay: […] of glycolysis in human SK-OV-3 cells ssessed as decrease in conversion of D-[5-3H(N)]-glucose to 3H2O at 2 mM incubated for 24 hrs by liquid scintillation counting; format: functional, cell-based; outline: as §1
OVCAR-3 [8] = assay: […] of glycolysis in human OVCAR-3 cells ssessed as decrease in conversion of D-[5-3H(N)]-glucose to 3H2O at 2 mM incubated for 24 hrs by liquid scintillation counting; format: functional, cell-based; outline: as §1
SK-OV-3 [9] = assay: Antiproliferative activity against human SK-OV-3 cells assessed as reduction in number of cells at 25 to 75 nM after 24 hrs; format: functional, cell-based; conditions: dose 25-75 nM
Outline: (§2)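 Cells were grown in 12-well plates in RPMI 1640 with 10% FBS and treated with 0, 25, 50 or 75 nM inhibitor for 24 h. They were then trypsinized and counted with a Coulter counter. Data are mean ± SD of triplicates.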

OVCAR-3 [10] = assay: Antiproliferative activity against human OVCAR-3 cells assessed as reduction in number of cells at 25 to 75 nM after 24 hrs; format: functional, cell-based; conditions: dose 25-75 nM; outline: as §2
SK-OV-3 [11] = assay: Antiproliferative activity against human SK-OV-3 cells assessed as reduction in number of cells at 75 nM after 24 to 72 hrs; format: functional, cell-based; conditions: time 24-72 hrs
Outline: (§3)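 For 72-h growth curves, cells in 12-well plates in RPMI 1640 with 10% FBS were grown with or without 75 nM inhibitor. Cell numbers were determined by Coulter counting after trypsinization. Data are mean ± SD of triplicates.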

OVCAR-3 [12] = assay: Antiproliferative activity against human OVCAR-3 cells assessed as reduction in number of cells at 75 nM after 24 to 72 hrs; format: functional, cell-based; conditions: time 24-72 hrs; outline: as §3
HEY [13] = assay: Antiproliferative activity against human HEY cells assessed as reduction in number of cells at 75 nM after 24 to 72 hrs; format: functional, cell-based; conditions: time 24-72 hrs; outline: as §3
A2780 [14] = assay: Antiproliferative activity against human A2780 cells assessed as reduction in number of cells at 75 nM after 24 to 72 hrs; format: functional, cell-based; conditions: time 24-72 hrs; outline: as §3
OVCAR-3 [15] = assay: Antiproliferative activity against human OVCAR-3 cells assessed as reduction in cell viability after 72 hrs by MTT assay; format: functional, cell-based; conditions: OVCAR-3, 72 h
Outline: (§4)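 Cells in RPMI 1640 with 10% FBS were exposed to inhibitor over a range up to 10 µM for 72 h. Viability was read by MTT staining with absorbance at 570 nm, and IC50 was obtained by curve fitting. Data are mean ± SD of triplicates, representative of 3 independent experiments.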

SK-OV-3 [16] = assay: Antiproliferative activity against human SK-OV-3 cells assessed as reduction in cell viability after 72 hrs MTT assay; format: functional, cell-based; conditions: SK-OV-3, 72 h; outline: as §4
HEY [17] = assay: Antiproliferative activity against human HEY cells assessed as reduction in cell viability after 72 hrs MTT assay; format: functional, cell-based; outline: as §4
SK-OV-3 [18] = assay: Antiproliferative activity against human SK-OV-3 cells assessed as decrease in number of colonies at 75nM after 3 weeks by crystal violet staining based assay; format: functional, cell-based
Outline: (§5)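 Soft agar colony assay: wells pre-coated with 0.6% agar in complete medium, with cells overlaid in medium containing 0.3% agar. Fresh 0.3% agar medium was added every 3–5 days. Inhibitor was 75 nM for SKOV-3 and OVCAR-3. After 3 weeks, colonies were crystal violet stained and counted above 100 μm diameter (SKOV-3, A2780) or 50 μm (OVCAR-3), reported as colonies per well.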

OVCAR-3 [19] = assay: Antiproliferative activity against human OVCAR-3 cells assessed as decrease in number of colonies at 75nM after 3 weeks by crystal violet staining based assay; format: functional, cell-based; outline: as §5
HEY [20] = assay: Antiproliferative activity against human HEY cells assessed as decrease in number of colonies at 75nM after 3 weeks by crystal violet staining based assay; format: functional, cell-based
A2780 [21] = assay: Antiproliferative activity against human A2780 cells assessed as decrease in number of colonies at 75nM after 3 weeks by crystal violet staining based assay; format: functional, cell-based; outline: as §5
SK-OV-3 [22] = assay: Antitumor activity against human SK-OV-3 cells xenografted in NSG mouse assessed as reduction tumor volume at 4.5 mg/kg/day, po for 4 weeks relative to control; format: functional; set-up: scale not given: the % may be the effect or the level left
Outline: (§6)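 Female NSG mice aged 6–7 weeks received 4 × 10^6 SKOV-3 cells in serum-free medium s.c. on the right flank. At about 100 mm3, mice were grouped 5 per group and gavaged daily at 0, 1.5, 3 or 4.5 mg/kg for 28 days. Caliper volume was calculated as lw2/2, with body weights tracked and endpoint tumors weighed; mean ± SD.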

SK-OV-3 [23] = assay: Antitumor activity against human SK-OV-3 cells xenografted in NSG mouse assessed as reduction tumor weight at 4.5 mg/kg/day, po for 4 weeks relative to control; format: functional; set-up: scale not given: the % may be the effect or the level left; outline: as §6
[24] = Toxicity in NSG mouse xenografted with SK-OV-3 cells assessed as reduction in body weight at 4.5 mg/kg/day, po for 4 weeks relative to control; format: organism-based; set-up: scale not given: the % may be the effect or the level left; conditions: in vivo, 672 h; outline: as §6
[25] = Antitumor activity against human derived High-grade serous ovarian cancer cell xenografted in NSG mouse model of OVC-PDX2 assessed as decrease in tumor volume at 4 mg/kg/day, po 30 days relative to control; format: functional, Ovarian carcinoma cell; set-up: scale not given: the % may be the effect or the level left; conditions: time 30 day
Outline: (§7)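 Serous ovarian carcinoma fragments of 1–2 mm3 were implanted s.c. on the right flank of 6–8-week female NSG mice and re-passaged at about 1 cm3. At an average of 100 mm3, mice were grouped 5 per group and gavaged with 4 mg/kg/day for 30 days. Caliper volume was calculated as lw2/2, with body weight monitored and endpoint xenografts weighed.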

[26] = Antitumor activity against human derived High-grade serous ovarian cancer cell xenografted in NSG mouse model of OVC-PDX3 assessed as decrease in tumor volume at 4 mg/kg/day, po 30 days relative to control; format: functional, Ovarian carcinoma cell; set-up: scale not given: the % may be the effect or the level left; conditions: time 30 day; outline: as §7
[27] = Antitumor activity against human derived High-grade serous ovarian cancer cell xenografted in NSG mouse model of OVC-PDX2 assessed as decrease in tumor weight at 4 mg/kg/day, po 30 days relative to control; format: functional, Ovarian carcinoma cell; set-up: scale not given: the % may be the effect or the level left; conditions: time 30 day; outline: as §7
[28] = Antitumor activity against human derived High-grade serous ovarian cancer cell xenografted in NSG mouse model of OVC-PDX3 assessed as decrease in tumor weight at 4 mg/kg/day, po 30 days relative to control; format: functional, Ovarian carcinoma cell; set-up: scale not given: the % may be the effect or the level left; conditions: time 30 day; outline: as §7
[29] = Toxicity in NSG mouse xenografted with human derived High-grade serous ovarian cancer cell model of OVC-PDX2 assessed as reduction in body weight at 4 mg/kg/day, po for 30 days relative to control; format: organism-based; conditions: in vivo, 720 h, time 30 day; outline: as §7
[30] = Toxicity in NSG mouse xenografted with human derived High-grade serous ovarian cancer cell model of OVC-PDX3 assessed as reduction in body weight at 4 mg/kg/day, po for 30 days relative to control; format: organism-based; conditions: in vivo, 720 h, time 30 day; outline: as §7
A2780 [31] = assay: Antiproliferative activity against human A2780 cells assessed as reduction in cell viability up to 2 uM after 72 hrs by MTT assay; format: functional, cell-based; outline: as §4
SK-OV-3 [32] = assay: Antiproliferative activity against human SK-OV-3 cells assessed as decrease in size colonies at 75nM after 3 weeks by crystal violet staining based assay; format: functional, cell-based; outline: as §5
OVCAR-3 [33] = assay: Antiproliferative activity against human OVCAR-3 cells assessed as decrease in size of colonies at 75nM after 3 weeks by crystal violet staining based assay; format: functional, cell-based; outline: as §5
HEY [34] = assay: Antiproliferative activity against human HEY cells assessed as decrease in size of colonies at 75nM after 3 weeks by crystal violet staining based assay; format: functional, cell-based
A2780 [35] = assay: Antiproliferative activity against human A2780 cells assessed as decrease in size of colonies at 75nM after 3 weeks by crystal violet staining based assay; format: functional, cell-based; outline: as §5
SK-OV-3 [36] = assay: Upregulation of GLUT1 in human SK-OV-3 cells at 0.25 mM after 24 hrs by immunoblotting analysis; format: functional, cell-based
OVCAR-3 [37] = assay: Upregulation of GLUT1 in human OVCAR-3 cells at 0.25 mM after 24 hrs by immunoblotting analysis; format: functional, cell-based
SK-OV-3 [38] = assay: […] of glycolysis in human SK-OV-3 cells ssessed as decrease in conversion of D-[5-3H(N)]-glucose to 3H2O at 0.25 mM incubated for 24 hrs by liquid scintillation counting; format: functional, cell-based; outline: as §1
OVCAR-3 [39] = assay: […] of glycolysis in human OVCAR-3 cells ssessed as decrease in conversion of D-[5-3H(N)]-glucose to 3H2O at 0.25 mM incubated for 24 hrs by liquid scintillation counting; format: functional, cell-based; outline: as §1

## COc1ccc([C@@H](O)[C@@H](C)Oc2ccc([C@H]3O[C@H](c4ccc(O[C@H](C)[C@H](O)c5ccc6c(c5)OCO6)c(OC)c4)[C@H](C)[C@H]3C)cc2OC)cc1OC
SK-OV-3 [1]
  Activity: Active
OVCAR-3 [2]
  Activity: Active
SK-OV-3 [3]
  Activity: Active
OVCAR-3 [4]
  Activity: Active

## CN(C)C(=N)NC(=N)N
SK-OV-3 [5]
  Activity: Active
OVCAR-3 [6]
  Activity: Active
SK-OV-3 [7]
  Activity: Active
OVCAR-3 [8]
  Activity: Active

## Cc1c(NC(=O)c2cc(C(N)=O)nc3cc(F)ccc23)c(C(F)(F)F)nn1Cc1ccc(C#N)cc1 [BAY-876]
SK-OV-3 [9]
  Activity: Dose-Dependent Effect
OVCAR-3 [10]
  Activity: Dose-Dependent Effect
SK-OV-3 [11]
  Activity: Active
OVCAR-3 [12]
  Activity: Active
HEY [13]
  Activity: Active
A2780 [14]
  Activity: inactive
OVCAR-3 [15]
  IC50: 60 nM
SK-OV-3 [16]
  IC50: 188 nM
HEY [17]
  IC50: 1000 nM
SK-OV-3 [18]
  Activity: Active
OVCAR-3 [19]
  Activity: Active
HEY [20]
  Activity: Active
A2780 [21]
  Activity: inactive
SK-OV-3 [22]
  Activity: 68%
SK-OV-3 [23]
  Activity: 66%
[24]
  Activity: 18%
[25]
  Activity: >60%
[26]
  Activity: >60%
[27]
  Activity: 50%
[28]
  Activity: 71%
[29]
  Activity: Non-Toxic
[30]
  Activity: Non-Toxic
A2780 [31]
  Activity: inactive
SK-OV-3 [32]
  Activity: Active
OVCAR-3 [33]
  Activity: Active
HEY [34]
  Activity: Active
A2780 [35]
  Activity: inactive

## CCOC(=O)[C@@]1(CCCCCCOc2ccc(Cl)cc2)CO1
SK-OV-3 [36]
  Activity: Active
OVCAR-3 [37]
  Activity: Active
SK-OV-3 [38]
  Activity: Active
OVCAR-3 [39]
  Activity: Active
